This is an account of results in PMC3244355 (Journal of the American Chemical Society, 2011).

The nature of data set [1]: chemical stability in aqueous buffer solution. It counts as physicochemical. As to conditions: pH 4–9, several days at ambient temperature. The procedure, abridged:
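The test dye is held in aqueous buffer across pH 4–9 at ambient temperature for several days. Absorbance/emission properties are monitored, and the solution is checked for decomposition.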

Data set [2] in a line: photophysical properties. It counts as physicochemical. The procedure, abridged:
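Samples are prepared at 20 μM. Dye–inhibitor conjugate spectra are recorded in 1% DMSO/PBS, pH 7.4, at 25 °C with excitation at 405 nm. Tabulated dye entries are excited at their λmax. Absorption maximum, molar absorptivity, emission maximum and fluorescence quantum yield are reported.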

Data set [3] relates to HeLa cells. The data set can be described thus: membrane permeability and localization of free dyes, live-cell imaging. It counts as cell-based, human. Conditions: living HeLa cells, 20 μM, 60 minutes, with AlexaFluor546-BSA endocytosis marker. The procedure, abridged: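 Live HeLa cells are incubated for 1 h in 20 μM test dye, with 100 μg/mL AlexaFluor546-labeled BSA as a fluid-phase endocytosis marker. Cells are washed free of dye and imaged live by epifluorescence microscopy using a custom filter set matched to 395/500 excitation/emission. Merged images are used to compare dye distribution with marker-containing endosomal vesicles.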

Data set [4] is described as follows: solubility. It counts as physicochemical. Conditions: variety of solvents.
Data set [5] concerns HeLa cells. Kind of data set: toxicity / cell viability of dye-treated cells. As to conditions: cells treated for up to 6 h with 100 μM dye. The class given is cell-based, human.
The subject of data set [6] is HeLa cells. Kind of data set: cell-based assay for bipolar spindle assembly / mitotic arrest. Further details: species or system human. As to conditions: 4 h; for EC50: Homo sapiens, HeLa, read-out: EC50 for mitotic arrest in cell-based assay; for spindle morphology: HeLa cells, fixed, anti-tubulin antibodies. The procedure, abridged: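 HeLa cells are incubated for 4 h with the test compound, alongside an untreated control. They are then fixed and probed with anti-tubulin antibodies, with DNA counterstained. Spindle organization (bipolar vs. monopolar spindle formation) is assessed by fluorescence microscopy.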

In data set [7] the target is T1, purified human KSP motor domain (Homo sapiens, UniProt P52732).
T1 sequence (P52732 18-359 limits assumed): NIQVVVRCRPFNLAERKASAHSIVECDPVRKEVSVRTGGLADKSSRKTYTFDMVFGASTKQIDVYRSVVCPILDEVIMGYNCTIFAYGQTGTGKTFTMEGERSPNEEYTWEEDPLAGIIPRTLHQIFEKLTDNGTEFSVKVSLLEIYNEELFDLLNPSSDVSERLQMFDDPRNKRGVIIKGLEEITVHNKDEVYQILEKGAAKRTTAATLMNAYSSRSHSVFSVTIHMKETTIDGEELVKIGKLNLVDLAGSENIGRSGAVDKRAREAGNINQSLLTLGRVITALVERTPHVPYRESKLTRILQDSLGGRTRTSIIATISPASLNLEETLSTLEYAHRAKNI
Kind of data set: in vitro biochemical assay for microtubule-stimulated KSP ATPase activity.

Setting [8] is: 1%DMSO/PBS pH 7.4, 20 μM sample.
[9] abbreviates: 1%DMSO/PBS pH 7.4, 20 μM sample, excited at λmax.
[10] abbreviates: Acetone, 20 μM sample, excited at λmax.
[11] abbreviates: CH2Cl2, 20 μM sample, excited at λmax.
Setting [12] is: MeOH, 20 μM sample, excited at λmax.
The mark [13] stands for this setting: Toluene, 20 μM sample, excited at λmax.
Where [14] appears, read: conjugates, 20 μM in 1% DMSO/PBS, pH 7.4 at 25 °C.
Where [15] appears, read: conjugates, 20 μM in 1% DMSO/PBS, pH 7.4 at 25 °C, excited at 405 nm.

Turning to `CC(C)=[N+]1N=C2C=CC(Br)=CN2[B-]1(F)F` [Compound 16, 6-Bromo-3,3-difluoro-2-(propan-2-ylidene)-2,3-dihydro-[1,2,4,3]triazaborolo[4,5-a]pyridin-2-ium-3-uide], the “chemical stability in aqueous buffer solution” value in data set [1] is listed as “no decomposition in solution was evident”. The Φf in data set [2] (setting [8]) is on record as 0.17; in data set [2] (Acetone, 20 μM sample), 0.17; in data set [2] (CH2Cl2, 20 μM sample) it was 0.22; in data set [2] (MeOH, 20 μM sample), 0.21; in data set [2] (Toluene, 20 μM sample) it was 0.07. For the same molecule, the ε is recorded as 8 600 M^−1cm^−1 in data set [2] (setting [8]); 8 600 M^−1cm^−1 in data set [2] (Acetone, 20 μM sample); 9 300 M^−1cm^−1 in data set [2] (CH2Cl2, 20 μM sample); 8 500 M^−1cm^−1 in data set [2] (MeOH, 20 μM sample); 9 800 M^−1cm^−1 in data set [2] (Toluene, 20 μM sample). The λmax worked out at 404 nm in data set [2] (setting [8]); 403 nm in data set [2] (Acetone, 20 μM sample); 408 nm in data set [2] (CH2Cl2, 20 μM sample); 403 nm in data set [2] (MeOH, 20 μM sample); 406 nm in data set [2] (Toluene, 20 μM sample). Further, the λemi was 491 nm in data set [2] (setting [9]); 504 nm in data set [2] (setting [10]); 497 nm in data set [2] (setting [11]); 493 nm in data set [2] (setting [12]); 500 nm in data set [2] (setting [13]). The cell membrane permeability entry in data set [3] is given as “membrane permeable”. The solubility in solvents entry in data set [4] is recorded as “soluble in a variety of solvents”. In addition, in data set [5], the “toxicity / effects on cell viability” value is “no toxicity”.
For orientation: EC50 means the midpoint of the concentration-response curve. Usually IC50 stands for the concentration that gives 50% inhibition. Low readings indicate greater potency, high ones weaker potency. As for `COc1ccc(C(SCC(N)C(=O)NCCOCCN)(c2ccccc2)c2ccccc2)cc1` (stereo not drawn) [Compound 27, 2-Amino-N-(2-(2-aminoethoxy)ethyl)-3-((4-methoxyphenyl)diphenylmethylthio)propanamide], the 50% effective concentration (EC50) in data set [6] was determined as 580 nM. This molecule gave a concentration for half-maximal inhibition (IC50) in data set [7] of 750 nM.
With `CO[B-]1(OC)N2C=C(Br)C=CC2=N[N+]1=C(C)C` [Compound 21, 6-Bromo-3,3-dimethoxy-2-(propan-2-ylidene)-2,3-dihydro-[1,2,4,3]triazaborolo[4,5-a]pyridin-2-ium-3-uide], the Φf in data set [2] (setting [8]) stood at 0.16; in data set [2] (Acetone, 20 μM sample), 0.23; in data set [2] (CH2Cl2, 20 μM sample), 0.20; in data set [2] (MeOH, 20 μM sample), 0.21; in data set [2] (Toluene, 20 μM sample), 0.51. The ε in data set [2] (setting [8]) is reported as 12 300 M^−1cm^−1; in data set [2] (Acetone, 20 μM sample) it was 10 800 M^−1cm^−1; in data set [2] (CH2Cl2, 20 μM sample), 11 200 M^−1cm^−1; in data set [2] (MeOH, 20 μM sample), 12 000 M^−1cm^−1; in data set [2] (Toluene, 20 μM sample) it was 10 600 M^−1cm^−1. The λmax in data set [2] (setting [8]) is 404 nm; in data set [2] (Acetone, 20 μM sample), 407 nm; in data set [2] (CH2Cl2, 20 μM sample), 406 nm; in data set [2] (MeOH, 20 μM sample) it was 403 nm; in data set [2] (Toluene, 20 μM sample) it was 410 nm. For the same molecule, the λemi was found to be 492 nm in data set [2] (setting [9]); 504 nm in data set [2] (setting [10]); 497 nm in data set [2] (setting [11]); 492 nm in data set [2] (setting [12]); 501 nm in data set [2] (setting [13]). Besides, in data set [3], the cell membrane permeability entry is given as “membrane permeable”. In data set [4], the solubility in solvents result is given as “soluble in a variety of solvents”. Moreover, the “toxicity / effects on cell viability” value in data set [5] is listed as “no toxicity”.
For the molecule `COc1ccc(C(SCC(N)C(=O)NCCC#CC2=CN3C(=N[N+](=C(C)C)[B-]3(OC)OC)C=C2)(c2ccccc2)c2ccccc2)cc1` (stereo not drawn) [Compound 26, 6-(4-(2-Amino-3-((4-methoxyphenyl)diphenylmethylthio)propanamido)-but-1-ynyl)-3,3-dimethoxy-2-(propan-2-ylidene)-2,3-dihydro-[1,2,4,3]triazaborolo[4,5-a]pyridin-2-ium-3-uide], in data set [6], the spindle morphology entry was “dose-dependent formation of monopolar spindles” and the EC50 came to 1030 nM. Further, the IC50 in data set [7] stood at 600 nM. In addition, in data set [2] (setting [14]), the ε is reported as 12 900 and the λmax came out at 400 nm. In addition, in data set [2] (setting [15]), the Φf stood at 0.29 and the λemi is given as 486 nm.
For the molecule `COc1ccc(C(SCC(N)C(=O)NCCC#CC2=CN3C(=N[N+](=C(C)C)[B-]3(F)F)C=C2)(c2ccccc2)c2ccccc2)cc1` (stereo not drawn) [Compound 25, 6-(4-(2-Amino-3-((4-methoxyphenyl)diphenylmethylthio)propanamido)but-1-ynyl)-3,3-difluoro-2-(propan-2-ylidene)-2,3-dihydro-[1,2,4,3]triazaborolo[4,5-a]pyridin-2-ium-3-uide], in data set [6], the spindle morphology result is “dose-dependent formation of monopolar spindles” and the concentration for a half-maximal effect (EC50) stood at 1130 nM. In data set [7], this molecule returned an IC50 of 850 nM. Besides, in data set [2] (setting [14]), the ε was 9 900 and the λmax is 400 nm. In data set [2] (setting [15]), this molecule had a Φf of 0.31 and a λemi of 489 nm.
